Data published in BindingDB's records for doi:10.1021/np300893n (The University of Mississippi, 2013).

Target: Myc proto-oncogene protein (Homo sapiens, UniProt P01106)
Assay: Inhibition of Myc signaling pathway in human HeLa cells assessed as inhibition of PMA induced luciferase treated 30 mins before induction
How it was run: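 Reporter assay in cells transfected with pathway luciferase plasmids. Cells plated at 0.015 × 10⁶ per well in 10% FBS, switched after 24 h to DMEM with 1% FBS, then transfected. 24 h after transfection, compound (final 40, 60, 80 or 100 μM) was added, followed 30 min later by inducer (IL-6, TGF-β, wnt3a or PMA). Luciferase was read 4 or 6 h after induction (6 h for Notch, Wnt, Hedgehog). Value is the IC50 or the lowest concentration giving maximal 50–60% inhibition; two independent experiments.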

Myc proto-oncogene protein, sequence (P01106 16-454): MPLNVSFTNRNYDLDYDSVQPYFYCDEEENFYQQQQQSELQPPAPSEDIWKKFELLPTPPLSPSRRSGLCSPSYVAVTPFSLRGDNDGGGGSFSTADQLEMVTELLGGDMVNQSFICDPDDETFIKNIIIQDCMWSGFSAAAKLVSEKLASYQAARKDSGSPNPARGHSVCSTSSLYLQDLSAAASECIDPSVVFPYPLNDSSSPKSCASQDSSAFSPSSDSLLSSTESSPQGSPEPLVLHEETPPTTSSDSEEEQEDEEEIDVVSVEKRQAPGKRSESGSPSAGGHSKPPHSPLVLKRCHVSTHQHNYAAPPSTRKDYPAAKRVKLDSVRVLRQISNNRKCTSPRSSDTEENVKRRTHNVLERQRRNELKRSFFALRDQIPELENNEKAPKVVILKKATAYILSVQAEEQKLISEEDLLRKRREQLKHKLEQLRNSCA

SMILES: COc1cc(/C=C\c2ccc(OC)c(OC)c2)cc(OC)c1 [(Z)-3,4,3'',5''-Tetramethoxystilbene]
- IC50: 60 µM
